The list is not random: actives were taken first. Their share in the collection is about 5.7%.
Calb FLC = affects C. albicans growth with fluconazole; C. albicans CaCi-2 (fluconazole-resistant clinical isolate) + fluconazole, Alamar Blue growth, 48 h; growth inhibition, % (no concentration beside the values); 0.57% of 300,000 active; AID 1979;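 active = growth inhibition above about 58% in most replicates, limit read from the data, passing the limit was not always enough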;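 also: all wells also contain fluconazole at 8 µg/ml as a sub-toxic cotreatment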
Beta apoptosis = blocks beta cell apoptosis | INS-1E cytokine-induced death, ATP luminescence, 48 h; percent of positive-control rescue, neutral wells zero | protection from apoptosis, % (no concentration beside the values) | 0.8% of 300,000 active | AID 435005;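 active = Every replicate reaches about 75%, or at least half do and their mean reaches it too, limit read from the data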;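 also: higher means more ATP so stronger rescue from cytokine killing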
Mdm2 MdmX PPI = disrupts the human Mdm2-MdmX interaction; O15151+Q00987; SaOS-2 split-luciferase Mdm2/MdmX complementation, luminescence; inhibition, % at 8 µM; 3% of 330,000 active;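 active = inhibition of at least 50% at 8 µM in the primary screen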
Target sequence (O15151 whole entry, looked up): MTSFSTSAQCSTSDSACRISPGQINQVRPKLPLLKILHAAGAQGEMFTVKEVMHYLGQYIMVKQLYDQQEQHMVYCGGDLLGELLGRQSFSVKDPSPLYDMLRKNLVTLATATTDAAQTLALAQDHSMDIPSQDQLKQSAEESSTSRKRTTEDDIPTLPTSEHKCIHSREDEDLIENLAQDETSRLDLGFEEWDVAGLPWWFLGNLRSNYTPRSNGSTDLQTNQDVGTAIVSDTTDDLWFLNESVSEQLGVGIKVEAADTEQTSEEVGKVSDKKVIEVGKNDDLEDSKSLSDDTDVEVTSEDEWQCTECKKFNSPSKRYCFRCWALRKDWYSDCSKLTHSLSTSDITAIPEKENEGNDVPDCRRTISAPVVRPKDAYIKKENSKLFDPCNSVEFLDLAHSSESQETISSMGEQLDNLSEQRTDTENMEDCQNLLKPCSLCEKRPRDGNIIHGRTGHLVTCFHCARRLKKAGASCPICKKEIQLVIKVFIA
Target sequence (Q00987 whole entry, looked up): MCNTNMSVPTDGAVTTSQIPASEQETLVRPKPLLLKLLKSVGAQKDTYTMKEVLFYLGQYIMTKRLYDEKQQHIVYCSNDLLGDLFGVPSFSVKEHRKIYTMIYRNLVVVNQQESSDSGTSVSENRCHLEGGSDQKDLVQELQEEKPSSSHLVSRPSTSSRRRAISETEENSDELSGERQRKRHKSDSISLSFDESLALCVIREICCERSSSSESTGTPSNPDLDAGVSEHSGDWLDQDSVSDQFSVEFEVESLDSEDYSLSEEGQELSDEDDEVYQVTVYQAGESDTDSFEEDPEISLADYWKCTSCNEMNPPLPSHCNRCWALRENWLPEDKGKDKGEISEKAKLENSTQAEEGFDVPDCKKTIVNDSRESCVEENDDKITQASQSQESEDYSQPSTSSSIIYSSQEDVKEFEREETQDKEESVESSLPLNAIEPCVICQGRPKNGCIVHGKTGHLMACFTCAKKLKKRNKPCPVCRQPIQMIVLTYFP
SKKanGAS inh = inhibitors of SKKanGAS S. pyogenes growth in kanamycin (SK-promoter or general growth effect) | BacTiter-Glo, 6 h | AID 1662 | inhibition, % at 7.5 µM | 1.3% of 300,000 active;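 active = mean replicate score, as percent of positive control median, at least 50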;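 also: strain carries kanamycin resistance gene driven by streptokinase promoter and grows in 40 µg/ml kanamycin; loss of luminescence reflects streptokinase promoter inhibition or plain growth inhibition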
T cruzi inh = blocks replication of Trypanosoma cruzi. T. cruzi beta-gal in NIH3T3, luminescence, 90 h. inhibition, % (concentration not given with the values). 1.4% of 300,000 active. AID 1885;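 active = mean inhibition across valid replicates above about 55%, limit read from the data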;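 also: signal also drops with host cell toxicity which is not excluded here; higher percent means less beta-gal luminescence so fewer parasites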
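System: Mouse NIH/3T3 fibroblasts infected with β-gal-expressing T. cruzi Tulahuen C4 | Quantity: NIH/3T3 cells, 5,000 per well | Reagent: 5000 reporter trypomastigotes per well | Dosing: Compound pinned at 50 nL/well, DMSO | Schedule: 3 h host attachment, then at least 90 h co-culture | Detection: GalScreen luminescence, 60 min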
CSC inhib = cancer stem cell inhibition; cancer stem cell-like cells viability, luminescence; inhibition, % at 7.5 µM; 1.1% of 300,000 active; AID 2717; in the data active = inhibition above about 75%; tested in HMLE shEcad cells
Mdm2 MdmX conf = confirmation of human Mdm2/MdmX interaction inhibitors; 55% of 10,000 active; inhibition, % at 8 µM; shares compounds with Mdm2 MdmX PPI; Mdm2-MdmX binding, luminescent assay; in the data active = inhibition above about 40%
Full FLuc ctr = full-length luciferase inhibition in Mdm2/MdmX counter-screen | 77% of 6,200 active | AID 504607 | shares compounds with Mdm2 MdmX PPI | inhibition, % at 8 µM | SaOS-2 full-length luciferase counterscreen, luminescence;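 active = mean inhibition at 8 µM reaching about 37%, which flags the compound as non-specific, limit read from the data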;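 also: p53-null SaOS-2 cells with luciferase driven by a doxycycline-inducible promoter; compound on cells about two nights before reading with doxycycline added after day one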
Each line names hits and unclear results; the compound was inactive in the other large screens (follow-up assays come after a bar, where shown).

CCOC(=O)c1sc(N)c(C(=O)Nc2ccccc2OC)c1C	Mdm2 MdmX PPI 56.2 | Mdm2 MdmX conf 64.6 | Full FLuc ctr 57.4
CCOC(=O)C(CC)(CC)C(=O)/C=C/c1cccc(Br)c1	Mdm2 MdmX PPI 96.8 | Mdm2 MdmX conf 65.5 | Full FLuc ctr inactive
O=C(C[C@@H]1C/C=C\CCCC(=O)OC[C@@H]2CCCN2C1=O)N[C@H](CO)Cc1ccccc1	none (no result: Calb FLC, SKKanGAS inh, T cruzi inh, CSC inhib)
C=CCSc1nnc(NC(=O)c2c(CC)noc2C)s1	none
CS(=O)(=O)c1nc([N+](=O)[O-])nn1CCCc1ccccc1	Mdm2 MdmX PPI 55 | Mdm2 MdmX conf inactive
CCOC(=O)Cn1c(S(=O)(=O)Cc2ccc(F)cc2)nc(-c2ccccc2)c1-c1ccccc1	Calb FLC inconclusive, Mdm2 MdmX PPI 79.5 | Mdm2 MdmX conf 56.1 | Full FLuc ctr 62.6
O=C(NCC1CCCCC1)c1cccc([N+](=O)[O-])c1	none
CCNC(=S)N1CCN(c2nc(-c3ccc(F)cc3)cs2)CC1	none
Cc1cc(C)nc(SCc2ccc(C(=O)N/N=C/c3cccc(O)c3O)cc2)n1	Beta apoptosis 95, Mdm2 MdmX PPI 75, CSC inhib 110 | Mdm2 MdmX conf 68 | Full FLuc ctr inactive
COc1ccc([N+](=O)[O-])cc1NC(=S)NC(NC(=O)C(c1ccccc1)c1ccccc1)C(Cl)(Cl)Cl (stereo not drawn)	Mdm2 MdmX PPI 89, SKKanGAS inh inconclusive | Mdm2 MdmX conf 79 | Full FLuc ctr inactive
COc1ccc(-c2cc(C#N)nc(Oc3ccc(Cl)cc3)n2)cc1	none
COc1cc(-c2noc(C)c2-c2ccc(N(C)C)nc2)cc(OC)c1OC	Mdm2 MdmX PPI 86 | Mdm2 MdmX conf 79 | Full FLuc ctr 88
COc1cc(OC)cc(-c2c(-c3cccs3)c3cc(-c4ccc5c(c4)OCCO5)ccc3n2C)c1	none (no result: Calb FLC, SKKanGAS inh, T cruzi inh)
COC(=O)c1sc2nc(C)cc(C)c2c1N	none (no result: Beta apoptosis)
Cc1cc(=O)oc2cc(NC(=O)COc3cccc(C(F)(F)F)c3)ccc12	Mdm2 MdmX PPI 69 (no result: Calb FLC, SKKanGAS inh, T cruzi inh) | Mdm2 MdmX conf inactive
CN=c1scc(-c2ccccc2F)n1/N=C/c1ccc[nH]1	Mdm2 MdmX PPI 94 | Mdm2 MdmX conf 98 | Full FLuc ctr inactive
Cc1nn(C)cc1C(=O)Nc1cc(Oc2ccc(Cl)cc2)cc([N+](=O)[O-])c1	none
COc1ccc2cc(C)c(SCC(=O)Nc3cc(C)on3)nc2c1	none (no result: Beta apoptosis, CSC inhib) | Mdm2 MdmX conf inactive
CSc1nnc(C)c(=O)n1COC(=O)c1ccccc1	none
O=c1[nH]c2ccc(Cl)cc2c(-c2ccccc2)c1SC(=S)N1CCCCC1	Mdm2 MdmX PPI 60.7, SKKanGAS inh 66.4 | Mdm2 MdmX conf 44.2 | Full FLuc ctr 56.6
Cc1ccc(NCc2ccc(O)c3ncccc23)cc1	Calb FLC 64, Mdm2 MdmX PPI 76 | Mdm2 MdmX conf 71 | Full FLuc ctr 66
O=C(COc1ccc(Cl)cc1)Nc1ccc(C(=O)O)cc1NC(=O)COc1ccc(Cl)cc1	none (no result: Calb FLC)
O=C1C2CCCN2C(=O)N1CCCN1CCN(c2cccc(Br)c2)CC1 (stereo not drawn)	none
Clc1ccc(Nc2ncnc3ccc(Br)cc23)cc1	Mdm2 MdmX PPI 77, CSC inhib inconclusive | Mdm2 MdmX conf 61 | Full FLuc ctr 37
CCCCCCCCn1c(=O)c(C(=O)OC)c(N)c2ccccc21	Beta apoptosis 117, Mdm2 MdmX PPI 75 | Mdm2 MdmX conf inactive
CCOC(=O)C1CCN(c2cc3c(cc2NC(=O)c2ccc(OC)c(OC)c2)n(C)c(=O)n3C)CC1	Mdm2 MdmX PPI 65 | Mdm2 MdmX conf inactive
Cc1ccccc1Oc1ccc(NC(=O)C2CC=CCC2C(=O)O)cc1 (stereo not drawn)	none
CCOc1ccc(-c2c(C(=O)N/N=C/c3ccsc3)nnn2-c2nonc2N)cc1	none
O=C1c2cccc3c([N+](=O)[O-])ccc(c23)C(=O)N1c1ccccn1	Mdm2 MdmX PPI 96, CSC inhib 105 (no result: Beta apoptosis) | Mdm2 MdmX conf 63 | Full FLuc ctr inactive
CC1CCN(Cc2c(C(=O)N/N=C/c3ccccc3O)nnn2-c2nonc2N)CC1	Beta apoptosis 95, Mdm2 MdmX PPI 69, T cruzi inh inconclusive (no result: CSC inhib) | Mdm2 MdmX conf 80 | Full FLuc ctr inactive
COc1ccc(-c2cc(-c3ccccc3)c(C#N)c(=S)[nH]2)cc1	none
COC(=O)c1ccc(COc2ccccc2/C=N/NS(=O)(=O)c2ccccc2)cc1	Mdm2 MdmX PPI 52.0 | Mdm2 MdmX conf 51.8 | Full FLuc ctr 114.7
COc1cc(C(=O)NCC(c2ccccc2)N(C)C)ccc1OCc1c(C)noc1C (stereo not drawn)	none (no result: Calb FLC, SKKanGAS inh, T cruzi inh, CSC inhib)
Cn1c(=O)n(C)c2cc(NC(=O)CSc3nnc(-c4ccccc4O)n3-c3ccccc3)ccc21	Mdm2 MdmX PPI 58 | Mdm2 MdmX conf inactive
NNC(=O)c1sc2cc(C(F)(F)F)cnc2c1-c1cccnc1	none
O=C(O)c1cccc(N/N=C/c2ccc(-c3ccccc3)cc2)c1	none (no result: Beta apoptosis, Mdm2 MdmX PPI, CSC inhib)
O=C(/C=C/c1ccc(Cl)c([N+](=O)[O-])c1)Nc1cccc(NC(=O)c2ccco2)c1	Mdm2 MdmX PPI 53.1, CSC inhib inconclusive | Mdm2 MdmX conf inactive
CCN(CCCNC(=O)CCCOc1cc(=O)n(C)c2ccccc12)Cc1ccccc1	Mdm2 MdmX PPI 52, T cruzi inh 55 | Mdm2 MdmX conf inactive
Cc1ccc(/C=C/S(=O)(=O)NCC(=O)OCC(=O)Nc2c(F)cccc2F)cc1	none
COc1cccc(-c2c(-c3cc(OC)cc(OC)c3)n(C)c3ccc(-c4ccc5cc[nH]c5c4)cc23)c1	none (no result: Calb FLC, SKKanGAS inh, T cruzi inh, CSC inhib)
CN1CCN(c2nc(C#N)cc(-c3ccccc3)n2)CC1	none
CN(Cc1ccno1)C(=O)CC1C(=O)NCCN1CC(c1ccccc1)c1ccccc1 (stereo not drawn)	none
COCC1CCN(Cc2nc(-c3ccc(OC)cc3)no2)CC1	none
O=C(/C=C/c1ccc2c(c1)OCO2)Nc1nc2ccc(F)cc2s1	Mdm2 MdmX PPI 73 | Mdm2 MdmX conf inactive
CC(C)N1CCc2c(sc(NC(=O)c3ccc([N+](=O)[O-])o3)c2C(N)=O)C1	Mdm2 MdmX PPI 88.7, SKKanGAS inh inconclusive | Mdm2 MdmX conf 94.0 | Full FLuc ctr inactive
CCn1c(=O)oc2cc(NC(=O)CCl)ccc21	Mdm2 MdmX PPI 66 | Mdm2 MdmX conf inactive
CC(=O)c1cc(C#N)c(SCCC(C)C)nc1C	none

Screening results from PubChem.
